Experimental data published in ChEMBL document CHEMBL4689842, “EUbOPEN Chemogenomics Library wave 1” (2021).
“And” between values parts separate entries of the source, which are not always exact repeats. Equal values may be shown once.

System: HEK-293T
Assay: Multiplex assay against HEK293T;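 as to Population Tubulin-Different-Phenotype (%): share of the cells with healthy nuclei that show this phenotype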
Format: toxicity, cell-based
Details: human
Summary of the method: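 Cells were classed with CellPathfinder machine-learning gating, first as Hoechst high-intensity objects or normal cells, then (normal cells) as healthy, pyknosed or fragmented nuclei, and finally (pyknosed cells) as mitotic or apoptotic. Staining of live cells at seeding used Hoechst33342, BioTracker Green Microtubule Cytoskeleton Dye, MitoTracker Red and Annexin V Alexa Fluor 680, with imaging on a CQ1 microscope at 37°C and 5% CO2 after compound addition. Tubulin, mitochondrial-mass and membrane-permeability phenotypes are per cents of healthy-nucleus cells.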

[1] = 12 h, 1 µM, compound concentration 1 uM, replicate 1
[2] = 12 h, 1 µM, compound concentration 1 uM, replicate 2
[3] = 12 h, 10 µM, compound concentration 10 uM, replicate 1
[4] = 12 h, 10 µM, compound concentration 10 uM, replicate 2
[5] = 24 h, 1 µM, compound concentration 1 uM, replicate 1
[6] = 24 h, 1 µM, compound concentration 1 uM, replicate 2
[7] = 24 h, 10 µM, compound concentration 10 uM, replicate 1
[8] = 24 h, 10 µM, compound concentration 10 uM, replicate 2
[9] = 48 h, 10 µM, compound concentration 10 uM, replicate 1
[10] = 48 h, 10 µM, compound concentration 10 uM, replicate 2

For Cl.O=C(c1ccc(Nc2nccc(-c3cc4ccccc4s3)n2)cc1)N1CCC(N2CCCC2)CC1, the “Population Apoptotic (%)” value [1] was 28%, the “Population Fragmented Nuclei (%)” value [1] was 10% and the “Population Healthy Nuclei (%)” value [1] was 59%. The “Population Hoechst High Intensity Objects (%)” value [1] was 8%, the “Population Membrane Permeable-Phenotype (%)” value [1] was 17% and the “Population Mitochondria Different-Phenotype (%)” value [1] was 14%. The “Population Mitotic Cells (%)” value [1] was 71%, the “Population Normal (%)” value [1] was 91% and the “Population Pyknosed Nuclei (%)” value [1] was 29%. The “Population Tubulin-Different-Phenotype (%)” value [1] was 73%, the “Total Cell Count” value [1] was 657 and the “Population Apoptotic (%)” value [2] was 12%. The “Population Fragmented Nuclei (%)” value [2] was 4%, the “Population Healthy Nuclei (%)” value [2] was 89% and the “Population Hoechst High Intensity Objects (%)” value [2] was 3%. For the same molecule, the “Population Membrane Permeable-Phenotype (%)” value [2] was 11%, the “Population Mitochondria Different-Phenotype (%)” value [2] was 20% and the “Population Mitotic Cells (%)” value [2] was 87%. For the same molecule, the “Population Normal (%)” value [2] was 96%, the “Population Pyknosed Nuclei (%)” value [2] was 6% and the “Population Tubulin-Different-Phenotype (%)” value [2] was 67%. For the same molecule, the “Total Cell Count” value [2] was 1518, the “Population Apoptotic (%)” value [3] was 32% and 71% and the “Population Fragmented Nuclei (%)” value [3] was 13% and 26%. For the same molecule, the “Population Healthy Nuclei (%)” value [3] was 21% and 0%, the “Population Hoechst High Intensity Objects (%)” value [3] was 17% and 23% and the “Population Membrane Permeable-Phenotype (%)” value [3] was 4% and 0%. The “Population Mitochondria Different-Phenotype (%)” value [3] was 66% and 100%, the “Population Mitotic Cells (%)” value [3] was 67% and 28% and the “Population Normal (%)” value [3] was 82% and 76%. For the same molecule, the “Population Pyknosed Nuclei (%)” value [3] was 65% and 72%, the “Population Tubulin-Different-Phenotype (%)” value [3] was 75% and 100% and the “Population Fragmented Nuclei (%)” value [4] was 3% and 9%. For the same molecule, the “Population Hoechst High Intensity Objects (%)” value [4] was 9% and 10%, the “Population Membrane Permeable-Phenotype (%)” value [4] was 6% and the “Population Mitochondria Different-Phenotype (%)” value [4] was 68% and 75%. For the same molecule, the “Population Normal (%)” value [4] was 90% and 89%, the “Population Pyknosed Nuclei (%)” value [4] was 58% and 87% and the “Population Tubulin-Different-Phenotype (%)” value [4] was 97%. For the same molecule, the “Population Apoptotic (%)” value [5] was 17%, the “Population Fragmented Nuclei (%)” value [5] was 8% and the “Population Healthy Nuclei (%)” value [5] was 79%. The “Population Hoechst High Intensity Objects (%)” value [5] was 7%, the “Population Membrane Permeable-Phenotype (%)” value [5] was 24% and the “Population Mitochondria Different-Phenotype (%)” value [5] was 9%. For the same molecule, the “Population Mitotic Cells (%)” value [5] was 82%, the “Population Normal (%)” value [5] was 92% and the “Population Pyknosed Nuclei (%)” value [5] was 11%. For the same molecule, the “Population Tubulin-Different-Phenotype (%)” value [5] was 64%, the “Total Cell Count” value [5] was 845 and the “Population Apoptotic (%)” value [6] was 3%. For the same molecule, the “Population Fragmented Nuclei (%)” value [6] was 14%, the “Population Healthy Nuclei (%)” value [6] was 82% and the “Population Hoechst High Intensity Objects (%)” value [6] was 3%. For the same molecule, the “Population Membrane Permeable-Phenotype (%)” value [6] was 14%, the “Population Mitochondria Different-Phenotype (%)” value [6] was 4% and the “Population Mitotic Cells (%)” value [6] was 96%. The “Population Normal (%)” value [6] was 96%, the “Population Pyknosed Nuclei (%)” value [6] was 2% and the “Population Tubulin-Different-Phenotype (%)” value [6] was 42%. For the same molecule, the “Total Cell Count” value [6] was 2625, the “Population Apoptotic (%)” value [7] was 80% and 55% and the “Population Fragmented Nuclei (%)” value [7] was 24% and 18%. The “Population Healthy Nuclei (%)” value [7] was 0% and 14%, the “Population Hoechst High Intensity Objects (%)” value [7] was 28% and 19% and the “Population Membrane Permeable-Phenotype (%)” value [7] was 0% and 8%. The “Population Mitotic Cells (%)” value [7] was 19% and 44%, the “Population Normal (%)” value [7] was 71% and 80% and the “Population Pyknosed Nuclei (%)” value [7] was 75% and 67%. For the same molecule, the “Population Apoptotic (%)” value [8] was 58% and 99%, the “Population Fragmented Nuclei (%)” value [8] was 7% and 14% and the “Population Hoechst High Intensity Objects (%)” value [8] was 17% and 16%. The “Population Membrane Permeable-Phenotype (%)” value [8] was 9%, the “Population Mitochondria Different-Phenotype (%)” value [8] was 84% and 66% and the “Population Normal (%)” value [8] was 82% and 83%. The “Population Pyknosed Nuclei (%)” value [8] was 79% and 81%, the “Population Tubulin-Different-Phenotype (%)” value [8] was 64% and 66% and the “Population Apoptotic (%)” value [9] was 82%. For the same molecule, the “Population Fragmented Nuclei (%)” value [9] was 35%, the “Population Healthy Nuclei (%)” value [9] was 0% and the “Population Hoechst High Intensity Objects (%)” value [9] was 30%. The “Population Membrane Permeable-Phenotype (%)” value [9] was 0%, the “Population Mitochondria Different-Phenotype (%)” value [9] was 100% and the “Population Mitotic Cells (%)” value [9] was 17%. The “Population Normal (%)” value [9] was 69%, the “Population Pyknosed Nuclei (%)” value [9] was 63% and the “Population Tubulin-Different-Phenotype (%)” value [9] was 100%. For the same molecule, the “Total Cell Count” value [9] was 159, the “Population Apoptotic (%)” value [10] was 100% and the “Population Fragmented Nuclei (%)” value [10] was 19%. The “Population Healthy Nuclei (%)” value [10] was 4%, the “Population Hoechst High Intensity Objects (%)” value [10] was 17% and the “Population Membrane Permeable-Phenotype (%)” value [10] was 16%. The “Population Mitochondria Different-Phenotype (%)” value [10] was 83%, the “Population Mitotic Cells (%)” value [10] was 0% and the “Population Normal (%)” value [10] was 82%. The “Population Pyknosed Nuclei (%)” value [10] was 75%, the “Population Tubulin-Different-Phenotype (%)” value [10] was 66% and the “Total Cell Count” value [10] was 146.
For CN1CCN(C(=O)C(C)(C)c2ccc(C(=O)Nc3cn4cc(-c5cc(C(C)(C)C)cc(C(C)(C)C)c5)ccc4n3)cc2)CC1 [T3-CLK-N], the “Population Apoptotic (%)” value [1] was 14%, the “Population Fragmented Nuclei (%)” value [1] was 15% and the “Population Healthy Nuclei (%)” value [1] was 58%. The “Population Hoechst High Intensity Objects (%)” value [1] was 12%, the “Population Membrane Permeable-Phenotype (%)” value [1] was 5% and the “Population Mitochondria Different-Phenotype (%)” value [1] was 7%. The “Population Mitotic Cells (%)” value [1] was 85%, the “Population Normal (%)” value [1] was 87% and the “Population Pyknosed Nuclei (%)” value [1] was 25%. For the same molecule, the “Population Tubulin-Different-Phenotype (%)” value [1] was 9%, the “Total Cell Count” value [1] was 642 and the “Population Apoptotic (%)” value [2] was 10%. The “Population Fragmented Nuclei (%)” value [2] was 6%, the “Population Healthy Nuclei (%)” value [2] was 84% and the “Population Hoechst High Intensity Objects (%)” value [2] was 2%. For the same molecule, the “Population Membrane Permeable-Phenotype (%)” value [2] was 4%, the “Population Mitochondria Different-Phenotype (%)” value [2] was 13% and the “Population Mitotic Cells (%)” value [2] was 89%. For the same molecule, the “Population Normal (%)” value [2] was 97%, the “Population Pyknosed Nuclei (%)” value [2] was 9% and the “Population Tubulin-Different-Phenotype (%)” value [2] was 21%. The “Total Cell Count” value [2] was 1407, the “Population Apoptotic (%)” value [3] was 21% and the “Population Fragmented Nuclei (%)” value [3] was 16%. For the same molecule, the “Population Healthy Nuclei (%)” value [3] was 46%, the “Population Hoechst High Intensity Objects (%)” value [3] was 18% and the “Population Membrane Permeable-Phenotype (%)” value [3] was 11%. For the same molecule, the “Population Mitochondria Different-Phenotype (%)” value [3] was 13%, the “Population Mitotic Cells (%)” value [3] was 78% and the “Population Normal (%)” value [3] was 81%. The “Population Pyknosed Nuclei (%)” value [3] was 36%, the “Population Tubulin-Different-Phenotype (%)” value [3] was 30% and the “Total Cell Count” value [3] was 631. The “Population Apoptotic (%)” value [4] was 23%, the “Population Fragmented Nuclei (%)” value [4] was 3% and the “Population Healthy Nuclei (%)” value [4] was 80%. For the same molecule, the “Population Hoechst High Intensity Objects (%)” value [4] was 4%, the “Population Membrane Permeable-Phenotype (%)” value [4] was 4% and the “Population Mitochondria Different-Phenotype (%)” value [4] was 26%. The “Population Mitotic Cells (%)” value [4] was 76%, the “Population Normal (%)” value [4] was 95% and the “Population Pyknosed Nuclei (%)” value [4] was 15%. For the same molecule, the “Population Tubulin-Different-Phenotype (%)” value [4] was 63%, the “Total Cell Count” value [4] was 884 and the “Population Apoptotic (%)” value [5] was 16%. For the same molecule, the “Population Fragmented Nuclei (%)” value [5] was 12%, the “Population Healthy Nuclei (%)” value [5] was 76% and the “Population Hoechst High Intensity Objects (%)” value [5] was 10%. The “Population Membrane Permeable-Phenotype (%)” value [5] was 14%, the “Population Mitochondria Different-Phenotype (%)” value [5] was 5% and the “Population Mitotic Cells (%)” value [5] was 83%. The “Population Normal (%)” value [5] was 89%, the “Population Pyknosed Nuclei (%)” value [5] was 10% and the “Population Tubulin-Different-Phenotype (%)” value [5] was 19%. For the same molecule, the “Total Cell Count” value [5] was 686, the “Population Apoptotic (%)” value [6] was 4% and the “Population Fragmented Nuclei (%)” value [6] was 10%. For the same molecule, the “Population Healthy Nuclei (%)” value [6] was 84%, the “Population Hoechst High Intensity Objects (%)” value [6] was 4% and the “Population Membrane Permeable-Phenotype (%)” value [6] was 9%. The “Population Mitochondria Different-Phenotype (%)” value [6] was 8%, the “Population Mitotic Cells (%)” value [6] was 95% and the “Population Normal (%)” value [6] was 95%. For the same molecule, the “Population Pyknosed Nuclei (%)” value [6] was 5%, the “Population Tubulin-Different-Phenotype (%)” value [6] was 40% and the “Total Cell Count” value [6] was 1792. For the same molecule, the “Population Apoptotic (%)” value [7] was 27%, the “Population Fragmented Nuclei (%)” value [7] was 20% and the “Population Healthy Nuclei (%)” value [7] was 46%. For the same molecule, the “Population Hoechst High Intensity Objects (%)” value [7] was 21%, the “Population Membrane Permeable-Phenotype (%)” value [7] was 8% and the “Population Mitochondria Different-Phenotype (%)” value [7] was 23%. For the same molecule, the “Population Mitotic Cells (%)” value [7] was 72%, the “Population Normal (%)” value [7] was 78% and the “Population Pyknosed Nuclei (%)” value [7] was 33%. For the same molecule, the “Population Tubulin-Different-Phenotype (%)” value [7] was 56%, the “Total Cell Count” value [7] was 614 and the “Population Apoptotic (%)” value [8] was 17%. The “Population Fragmented Nuclei (%)” value [8] was 4%, the “Population Healthy Nuclei (%)” value [8] was 88% and the “Population Hoechst High Intensity Objects (%)” value [8] was 3%. For the same molecule, the “Population Membrane Permeable-Phenotype (%)” value [8] was 7%, the “Population Mitochondria Different-Phenotype (%)” value [8] was 37% and the “Population Mitotic Cells (%)” value [8] was 82%. The “Population Normal (%)” value [8] was 96%, the “Population Pyknosed Nuclei (%)” value [8] was 6% and the “Population Tubulin-Different-Phenotype (%)” value [8] was 82%. The “Total Cell Count” value [8] was 947.
